Test results reported in ChEMBL document CHEMBL1140053, “Discovery of antimycobacterial spiro-piperidin-4-ones: an atom economic, stereoselective synthesis, and biological intervention” (J Med Chem, 2008).
Values after ≈ are worked out from the molar mass of the structure shown.

How the values were obtained:
[1] = test system: Mycobacterium tuberculosis; assay: Antimycobacterial activity against Mycobacterium tuberculosis H37Rv by agar dilution method; format: functional
[2] = test system: Mycolicibacterium smegmatis; assay: Antimycobacterial activity against Mycobacterium smegmatis MC2 by agar dilution method; format: functional
Vero = assay: Cytotoxicity against african green monkey Vero cells after 72 hrs by MTT assay; format: cell-based; details: Chlorocebus sabaeus
[3] = test system: Mycobacterium tuberculosis; assay: Antimycobacterial activity against Mycobacterium tuberculosis H37Rv ATCC 35801 infected in CD1 mouse assessed as bacterial load in spleen at 25 mg/kg, ip after 10 days; format: functional; details: route intraperitoneal
Outline: (§1)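 Six-week-old female CD-1 mice, six per group, infected via caudal vein with approximately 10⁷ viable organisms. Intraperitoneal dosing at 25 mg/kg began 10 days post-inoculation and continued for 10 days. At 35 days post-infection, spleens and right lungs were homogenized and plated in serial 10-fold dilutions on 7H10 agar, incubated at 37 °C, 4 weeks. CFU compared with vehicle-treated controls.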

[4] = test system: Mycobacterium tuberculosis; assay: Antimycobacterial activity against Mycobacterium tuberculosis H37Rv ATCC 35801 infected in CD1 mouse assessed as bacterial load in lungs at 25 mg/kg, ip after 10 days; format: functional; details: route intraperitoneal; outline: as §1
[5] = Selectivity index, ratio of IC50 for african green monkey Vero cells to MIC for mycobacterium; format: functional
Outline: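 Selectivity index taken as IC50/MIC. IC50 comes from Vero cells exposed to serial dilutions up to 62.5 µg/mL for 72 h, with viability read by MTT conversion to formazan. MIC comes from agar dilution in Middlebrook 7H11 with OADC at pH 7.40, run in duplicate, and is the lowest concentration giving complete growth inhibition.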

SMILES	MIC [1]	MIC [2]	IC50 (Vero)	log10cfu [3]	log10cfu [4]	Selectivity Index [5]
CN1C/C(=C\c2ccc(Cl)cc2)C(=O)[C@]2(C1)[C@@H](c1ccc(Cl)cc1)[C@H](c1ccccc1)N[C@@]21C(=O)Nc2ccccc21 (racemic)	5.27 µg/mL (≈ 8.86 µM)	42.1 µg/mL (≈ 70.8 µM)				
COc1ccc(/C=C2\CN(C)C[C@@]3(C2=O)[C@@H](c2ccc(OC)cc2)CN(C)[C@@]32C(=O)Nc3ccccc32)cc1 (racemic)	0.75 µg/mL (≈ 1.43 µM)	2.98 µg/mL (≈ 5.69 µM)	120 µM			
CN1C/C(=C\c2ccccc2)C(=O)[C@]2(C1)[C@@H](c1ccccc1)CN(C)[C@@]21C(=O)Nc2ccccc21 (racemic)	13.5 µg/mL (≈ 29.1 µM)	54 µg/mL (≈ 116 µM)				
CN1C/C(=C\c2cccs2)C(=O)[C@]2(C1)[C@@H](c1cccs1)CN(C)[C@@]21C(=O)Nc2ccccc21 (racemic)	1.64 µg/mL (≈ 3.45 µM)	6.59 µg/mL (≈ 13.9 µM)	132 µM			
CN1C/C(=C\c2ccccc2)C(=O)[C@]2(C1)[C@@H](c1ccccc1)[C@H](c1ccccc1)N[C@@]21C(=O)Nc2ccccc21 (racemic)	0.74 µg/mL (≈ 1.41 µM)	2.97 µg/mL (≈ 5.65 µM)	119 µM			
CN1C/C(=C\c2ccccc2)C(=O)[C@]2(C1)[C@@H](c1ccccc1)[C@@H]1CCCN1[C@@]21C(=O)Nc2ccccc21 (racemic)	25.6 µg/mL (≈ 52.2 µM)	102 µg/mL (≈ 209 µM)				
CN1C/C(=C\c2ccco2)C(=O)[C@]2(C1)[C@@H](c1ccco1)CN(C)[C@@]21C(=O)Nc2ccccc21 (racemic)	1.76 µg/mL (≈ 3.97 µM)	0.88 µg/mL (≈ 1.98 µM)	141 µM			
CN1C/C(=C\c2ccccc2Cl)C(=O)[C@]2(C1)[C@@H](c1ccccc1Cl)[C@H](c1ccccc1)N[C@@]21C(=O)Nc2ccccc21 (racemic)	2.63 µg/mL (≈ 4.42 µM)	10.5 µg/mL (≈ 17.7 µM)	105 µM			
NNC(=O)c1ccncc1 [ISONIAZID]	0.36 µg/mL (≈ 2.63 µM)	45.6 µg/mL (≈ 332 µM)		4.92	5.61	
O=C(O)c1cn(C2CC2)c2cc(N3CCNCC3)c(F)cc2c1=O [CIPROFLOXACIN]		2.35 µg/mL (≈ 7.09 µM)				
CN1C/C(=C\c2ccco2)C(=O)[C@]2(C1)[C@@H](c1ccco1)[C@@H]1CCCN1[C@@]21C(=O)Nc2ccccc21 (racemic)	53.3 µg/mL (≈ 114 µM)	107 µg/mL (≈ 227 µM)				
CN1C/C(=C\c2cccc(F)c2)C(=O)[C@]2(C1)[C@@H](c1cccc(F)c1)[C@@H]1CCCN1[C@@]21C(=O)Nc2ccccc21 (racemic)	5.96 µg/mL (≈ 11.3 µM)	23.8 µg/mL (≈ 45.3 µM)				
COc1ccc(/C=C2\CN(C)C[C@@]3(C2=O)[C@@H](c2ccc(OC)cc2)[C@@H]2CCCN2[C@@]32C(=O)Nc3ccccc32)cc1 (racemic)	5.7 µg/mL (≈ 10.4 µM)	45.5 µg/mL (≈ 82.8 µM)				
Cc1ccc(/C=C2\CN(C)C[C@@]3(C2=O)[C@@H](c2ccc(C)cc2)[C@@H]2CCCN2[C@@]32C(=O)Nc3ccccc32)cc1 (racemic)	12.1 µg/mL (≈ 23.4 µM)	24.2 µg/mL (≈ 46.7 µM)				
CN1C/C(=C\c2ccc(Cl)cc2Cl)C(=O)[C@]2(C1)[C@@H](c1ccc(Cl)cc1Cl)[C@@H]1CCCN1[C@@]21C(=O)Nc2ccccc21 (racemic)	19.9 µg/mL (≈ 31.8 µM)	79.7 µg/mL (≈ 127 µM)				
CN1C/C(=C\c2ccc(F)cc2)C(=O)[C@]2(C1)[C@@H](c1ccc(F)cc1)[C@H](c1ccccc1)N[C@@]21C(=O)Nc2ccccc21 (racemic)	0.07 µg/mL (≈ 0.125 µM)	0.69 µg/mL (≈ 1.23 µM)	111 µM	5.2	6.01	1634
COc1ccccc1/C=C1\CN(C)C[C@@]2(C1=O)[C@@H](c1ccccc1OC)[C@H](c1ccccc1)N[C@@]21C(=O)Nc2ccccc21 (racemic)	1.33 µg/mL (≈ 2.27 µM)	1.33 µg/mL (≈ 2.27 µM)	107 µM			
Cc1ccccc1/C=C1\CN(C)C[C@@]2(C1=O)[C@@H](c1ccccc1C)[C@H](c1ccccc1)N[C@@]21C(=O)Nc2ccccc21 (racemic)	2.82 µg/mL (≈ 5.09 µM)	11.3 µg/mL (≈ 20.4 µM)	113 µM			
CN1C/C(=C\c2ccc(F)cc2)C(=O)[C@]2(C1)[C@@H](c1ccc(F)cc1)[C@@H]1CCCN1[C@@]21C(=O)Nc2ccccc21 (racemic)	2.97 µg/mL (≈ 5.65 µM)	23.8 µg/mL (≈ 45.3 µM)	119 µM			
CN1C/C(=C\c2cccc(F)c2)C(=O)[C@]2(C1)[C@@H](c1cccc(F)c1)[C@H](c1ccccc1)N[C@@]21C(=O)Nc2ccccc21 (racemic)	2.78 µg/mL (≈ 4.95 µM)	5.58 µg/mL (≈ 9.94 µM)	111 µM			
CN1C/C(=C\c2ccc(Cl)cc2Cl)C(=O)[C@]2(C1)[C@@H](c1ccc(Cl)cc1Cl)[C@H](c1ccccc1)N[C@@]21C(=O)Nc2ccccc21 (racemic)	2.35 µg/mL (≈ 3.54 µM)	9.43 µg/mL (≈ 14.2 µM)	94.3 µM			

SMILES	MIC [1]	MIC [2]	IC50 (Vero)	log10cfu [3]	log10cfu [4]	Selectivity Index [5]
CN1C/C(=C\c2cccc3ccccc23)C(=O)[C@]2(C1)[C@@H](c1cccc3ccccc13)[C@@H]1CCCN1[C@@]21C(=O)Nc2ccccc21 (racemic)	2.65 µg/mL (≈ 4.49 µM)	10.6 µg/mL (≈ 18 µM)	106 µM			
CN1C/C(=C\c2ccccc2Cl)C(=O)[C@]2(C1)[C@@H](c1ccccc1Cl)CN(C)[C@@]21C(=O)Nc2ccccc21 (racemic)	0.17 µg/mL (≈ 0.319 µM)	1.47 µg/mL (≈ 2.76 µM)	117 µM			
Cc1ccc(/C=C2\CN(C)C[C@@]3(C2=O)[C@@H](c2ccc(C)cc2)CN(C)[C@@]32C(=O)Nc3ccccc32)cc1 (racemic)	6.37 µg/mL (≈ 13 µM)	50.9 µg/mL (≈ 104 µM)				
CN1C/C(=C\c2ccc(F)cc2)C(=O)[C@]2(C1)[C@@H](c1ccc(F)cc1)CN(C)[C@@]21C(=O)Nc2ccccc21	6.27 µg/mL (≈ 12.6 µM)	50.1 µg/mL (≈ 100 µM)				
CN1C/C(=C\c2ccc(Cl)cc2)C(=O)[C@]2(C1)[C@@H](c1ccc(Cl)cc1)[C@@H]1CCCN1[C@@]21C(=O)Nc2ccccc21 (racemic)	22.7 µg/mL (≈ 40.7 µM)	90.9 µg/mL (≈ 163 µM)				
CN1C/C(=C\c2ccc(Cl)cc2)C(=O)[C@]2(C1)[C@@H](c1ccc(Cl)cc1)CN(C)[C@@]21C(=O)Nc2ccccc21 (racemic)	2.93 µg/mL (≈ 5.5 µM)	5.88 µg/mL (≈ 11 µM)	117 µM			
Cc1ccccc1/C=C1\CN(C)C[C@@]2(C1=O)[C@@H](c1ccccc1C)[C@@H]1CCCN1[C@@]21C(=O)Nc2ccccc21 (racemic)	12.1 µg/mL (≈ 23.4 µM)	24.2 µg/mL (≈ 46.7 µM)				
CN1C/C(=C\c2cccc(F)c2)C(=O)[C@]2(C1)[C@@H](c1cccc(F)c1)CN(C)[C@@]21C(=O)Nc2ccccc21 (racemic)	1.56 µg/mL (≈ 3.12 µM)	6.27 µg/mL (≈ 12.6 µM)	125 µM			
Cc1ccc(/C=C2\CN(C)C[C@@]3(C2=O)[C@@H](c2ccc(C)cc2)[C@H](c2ccccc2)N[C@@]32C(=O)Nc3ccccc32)cc1 (racemic)	0.71 µg/mL (≈ 1.28 µM)	2.82 µg/mL (≈ 5.09 µM)	113 µM			
CN1C/C(=C\c2cccc3ccccc23)C(=O)[C@]2(C1)[C@@H](c1cccc3ccccc13)[C@H](c1ccccc1)N[C@@]21C(=O)Nc2ccccc21 (racemic)	5.01 µg/mL (≈ 8.01 µM)	20 µg/mL (≈ 32 µM)				
CN1C/C(=C\c2cccs2)C(=O)[C@]2(C1)[C@@H](c1cccs1)[C@H](c1ccccc1)N[C@@]21C(=O)Nc2ccccc21 (racemic)	11.6 µg/mL (≈ 21.6 µM)	11.6 µg/mL (≈ 21.6 µM)				
CN1C/C(=C\c2ccccc2Cl)C(=O)[C@]2(C1)[C@@H](c1ccccc1Cl)[C@@H]1CCCN1[C@@]21C(=O)Nc2ccccc21 (racemic)	0.35 µg/mL (≈ 0.627 µM)	5.69 µg/mL (≈ 10.2 µM)	114 µM			
COc1ccccc1/C=C1\CN(C)C[C@@]2(C1=O)[C@@H](c1ccccc1OC)[C@@H]1CCCN1[C@@]21C(=O)Nc2ccccc21 (racemic)	0.71 µg/mL (≈ 1.29 µM)	2.84 µg/mL (≈ 5.17 µM)	114 µM			
Cc1ccccc1/C=C1\CN(C)C[C@@]2(C1=O)[C@@H](c1ccccc1C)CN(C)[C@@]21C(=O)Nc2ccccc21 (racemic)	0.39 µg/mL (≈ 0.793 µM)	1.59 µg/mL (≈ 3.23 µM)	127 µM			
CN1C/C(=C\c2cccc3ccccc23)C(=O)[C@]2(C1)[C@@H](c1cccc3ccccc13)CN(C)[C@@]21C(=O)Nc2ccccc21 (racemic)	11.1 µg/mL (≈ 19.7 µM)	22.2 µg/mL (≈ 39.4 µM)				
CN1C/C(=C\c2cccs2)C(=O)[C@]2(C1)[C@@H](c1cccs1)[C@@H]1CCCN1[C@@]21C(=O)Nc2ccccc21 (racemic)	0.38 µg/mL (≈ 0.757 µM)	3.11 µg/mL (≈ 6.2 µM)	125 µM			
CN1C/C(=C\c2ccco2)C(=O)[C@]2(C1)[C@@H](c1ccco1)[C@H](c1ccccc1)N[C@@]21C(=O)Nc2ccccc21 (racemic)	24.8 µg/mL (≈ 49 µM)	49.5 µg/mL (≈ 97.9 µM)				
CN1C/C(=C\c2ccc(Cl)cc2Cl)C(=O)[C@]2(C1)[C@@H](c1ccc(Cl)cc1Cl)CN(C)[C@@]21C(=O)Nc2ccccc21 (racemic)	1.29 µg/mL (≈ 2.15 µM)	5.21 µg/mL (≈ 8.66 µM)	104 µM			
COc1ccc(/C=C2\CN(C)C[C@@]3(C2=O)[C@@H](c2ccc(OC)cc2)[C@H](c2ccccc2)N[C@@]32C(=O)Nc3ccccc32)cc1 (racemic)	0.67 µg/mL (≈ 1.14 µM)	1.33 µg/mL (≈ 2.27 µM)	107 µM			
COc1ccccc1/C=C1\CN(C)C[C@@]2(C1=O)[C@@H](c1ccccc1OC)CN(C)[C@@]21C(=O)Nc2ccccc21 (racemic)	0.36 µg/mL (≈ 0.688 µM)	2.98 µg/mL (≈ 5.69 µM)	120 µM			
